Key:
Assay type in all cases: functional, cell-based
HL-60 = experiment: Antiproliferative activity against human HL60 cells assessed as inhibition of cell viability after 48 hrs by WST-1 assay; conditions: HL-60, 48 h
How it was run: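 WST-1 assay. HL-60 cells were seeded at 1.0 × 10^4 per well in FBS-containing medium together with test agents and incubated 48 h. Absorbance read at 415 nm. Viability expressed as percent of untreated controls; IC50 reported.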

HCT-116 = experiment: Antiproliferative activity against human HCT116 cells assessed as inhibition of cell viability after 48 hrs by MTT assay; conditions: HCT-116, 48 h
How it was run: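 HCT-116 cells seeded at 2.0 × 10^3 per well and allowed to attach for 24 h at 37 °C, 5% CO2. Agents were added in FBS-containing medium for 48 h. MTT (5 mg/mL in PBS stock) was then added for 4 h, formazan dissolved in DMSO, and absorbance read at 570 nm. Viability expressed as percent of untreated controls; IC50 reported.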

HepG2 = experiment: Cytotoxicity against human HepG2 cells

| Structure (SMILES) | IC50 (HL-60) | IC50 (HCT-116) | IC50 (HepG2) |
| --- | --- | --- | --- |
| COc1ccc2c(c[n+](C)c3c4cc5c(cc4ccc23)OCO5)c1O | 0.79 µM | 1.31 µM | – |
| COc1cc2c(cc1O)c[n+](C)c1c3cc4c(cc3ccc21)OCO4 | > 10 µM | > 10 µM | – |
| COc1cc2c[n+](C)c3c4cc5c(cc4ccc3c2cc1O)OCO5 | 3.28 µM | 3.35 µM | – |
| COc1cc2c(cc1O)-c1ccc3cc4c(cc3c1N(C)C2)OCO4 | > 10 µM | 7.28 µM | – |
| COc1c(O)ccc2c1-c1ccc3cc4c(cc3c1N(C)C2)OCO4 | > 10 µM | > 10 µM | – |
| COc1ccc2c(cnc3c4cc5c(cc4ccc23)OCO5)c1O | > 10 µM | > 10 µM | – |
| COc1cc2c(cnc3c4cc5c(cc4ccc23)OCO5)cc1O | > 10 µM | > 10 µM | – |
| COc1cc2cnc3c4cc5c(cc4ccc3c2cc1O)OCO5 | > 10 µM | > 10 µM | – |
| COc1c(O)ccc2cnc3c4cc5c(cc4ccc3c12)OCO5 | > 10 µM | > 10 µM | – |
| COc1ccc2c(c1O)CN(C)c1c-2ccc2cc3c(cc12)OCO3 | 4.96 µM | 3.22 µM | – |
| COc1ccc2c(c[n+](C)c3c4cc5c(cc4ccc23)OCO5)c1OC [CHELERYTHRINE CHLORIDE] | 2.99 µM | 2.13 µM | – |
| COc1ccc2c(c1OC)CN(C)c1c-2ccc2cc3c(cc12)OCO3 [DIHYDROCHELERYTHRINE] | > 10 µM | > 10 µM | – |

The next lines start with results.

| IC50 (HL-60) | IC50 (HCT-116) | Structure (SMILES) | IC50 (HepG2) |
| --- | --- | --- | --- |
| > 10 µM | > 10 µM | COc1ccc2c(cnc3c4cc5c(cc4ccc23)OCO5)c1OC | – |
| 7.82 µM | 3.23 µM | COc1ccc2c[n+](C)c3c4cc5c(cc4ccc3c2c1OC)OCO5 | – |
| > 10 µM | > 10 µM | COc1c(O)ccc2c[n+](C)c3c4cc5c(cc4ccc3c12)OCO5 | – |
| > 10 µM | > 10 µM | COc1ccc2c(c1OC)-c1ccc3cc4c(cc3c1N(C)C2)OCO4 | – |
| > 10 µM | > 10 µM | COc1ccc2cnc3c4cc5c(cc4ccc3c2c1OC)OCO5 | – |
| 4.51 µM | 6.61 µM | COc1cc2c(cc1OC)-c1ccc3cc4c(cc3c1N(C)C2)OCO4 | – |
| > 10 µM | > 10 µM | COc1cc2cnc3c4cc5c(cc4ccc3c2cc1OC)OCO5 | – |
| 3.41 µM | 4.42 µM | COc1cc2c[n+](C)c3c4cc5c(cc4ccc3c2cc1OC)OCO5 [NITIDINE CHLORIDE] | 3.52 µM |
